APOBEC3G inh – blocks human APOBEC3G single-stranded DNA deamination; hit rate 0.28% among 330,000; inhibition, % at 20 µM; Q9HC16; recombinant A3G, ssDNA deamination FAM/TAMRA fluorescence;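 active = inhibition of at least 40% at 20 µM, with no more than 30% in the related APOBEC3A deaminase screen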
Target sequence (Q9HC16 whole entry, looked up): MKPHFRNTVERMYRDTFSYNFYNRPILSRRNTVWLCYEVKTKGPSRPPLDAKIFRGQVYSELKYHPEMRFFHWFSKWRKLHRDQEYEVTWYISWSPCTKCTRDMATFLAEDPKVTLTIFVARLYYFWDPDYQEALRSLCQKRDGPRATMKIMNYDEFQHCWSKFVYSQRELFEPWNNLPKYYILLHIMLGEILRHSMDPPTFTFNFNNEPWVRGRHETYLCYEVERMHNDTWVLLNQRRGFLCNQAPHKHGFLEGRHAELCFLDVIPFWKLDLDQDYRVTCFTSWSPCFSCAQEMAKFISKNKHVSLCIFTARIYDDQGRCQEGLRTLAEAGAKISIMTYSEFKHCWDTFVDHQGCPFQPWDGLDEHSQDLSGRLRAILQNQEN
PolyA inhibitor – blocks polyadenylation in yeast reporter cells | S. cerevisiae SKY197-pL101 polyadenylation reporter, beta-gal luminescence; efflux-impaired pdr1/pdr3 knockout yeast; score 100 = 6 SD above DMSO | activity score, % at 12 µM | hit rate 0.02% among 300,000 | AID 1875;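 active = lowest replicate activity score at least 50, where 100 means six control SD above control mean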;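 note: yeast exposed to compound for 9 h at 30 °C; higher score means more reporter readthrough which indicates perturbed polyadenylation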
AHR act – activators of human aryl hydrocarbon receptor | P35869 | AHR-responsive luciferase reporter cells, luminescence | activation, % at 5 µM | hit rate 2.5% among 320,000; in the data active = activation above about 47%
A3A deaminase – blocks human APOBEC3A ssDNA deamination; P31941; recombinant A3A, FAM/TAMRA ssDNA deamination fluorescence; inhibition, % at 20 µM; hit rate 0.41% among 330,000; AID 493011;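 active = at least 40% inhibition at 20 µM here, with at most 30% in a related deaminase screen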
UCH37 inh – blocks the human deubiquitinase UCH37; Q9Y5K5; purified proteasome/UCH37, Ub-AMC cleavage fluorescence; inhibition, % (concentration not given with the values); hit rate 0.33% among 330,000; AID 588478;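 active = mean inhibition over replicate wells above about 20%, limit read from the data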
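Schedule: 30 min plus 25 min, room temperature / Material: human UCH37 within purified proteasomes / Technique: AMC fluorescence intensity at 355/460 nm / Buffer or medium: pH 7.4 Tris-HCl (50 mM) with ovalbumin, ATP-MgCl2, DTT / Controls: wells without proteasome as full block, compound-free enzyme plus substrate as uninhibited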
Arrestin-AP2 inh – inhibitors of human beta-arrestin and AP2 interaction; inhibition, % at 10 µM; AID 504490; hit rate 0.31% among 340,000; FITC-arrestin peptide / GST-AP2 beads, flow cytometry; AP2 beta2 appendage carries R879A mutation;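 active = inhibition above a set limit, near 3 SD of compounds lacking own fluorescence, cut at about 54% in these data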
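System: GST-tagged AP2 beta2-adaptin appendage (R879A) on 4 µm glutathione beads / Reagent: FITC-arrestin peptide, 50 nM / Detection: HyperCyt-sampled flow cytometry, FL1 channel, ex 488/em 535 nm / Timing: 12 min plus 1 h, RT / Buffer or medium: PBS plus Tween 20 (0.05%) and BSA (0.1%)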
A3G conf – confirmation of human APOBEC3G DNA deaminase inhibitors; shares compounds with APOBEC3G inh; recombinant A3G ssDNA deaminase, UDG/FAM-TAMRA fluorescence; hit rate 72% among 890; inhibition, % at 20 µM; AID 493152;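 active = inhibition reaching a set limit in any replicate at 20 µM, the limit being 80% of the first screen's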
UDG ctr A3G – E. coli UDG inhibition in APOBEC3G counter-screen; shares compounds with APOBEC3G inh; inhibition, % at 20 µM; 710 tested, under 10 active; UDG counterscreen, FAM/TAMRA oligo fluorescence;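 active = compounds giving 40% or more inhibition at 20 µM in any one of the three replicates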;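 note: inhibitors lower the FAM signal released by uracil excision and alkaline cleavage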
Target sequence (P12295 whole entry, looked up): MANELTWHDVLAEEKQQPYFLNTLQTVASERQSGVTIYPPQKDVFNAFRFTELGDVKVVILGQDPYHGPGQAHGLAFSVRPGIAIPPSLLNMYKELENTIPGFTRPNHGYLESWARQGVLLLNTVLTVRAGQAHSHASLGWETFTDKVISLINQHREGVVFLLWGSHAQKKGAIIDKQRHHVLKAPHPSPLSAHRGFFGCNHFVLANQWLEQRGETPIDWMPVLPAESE
Each line names hits and unclear results; the compound was inactive in the other large screens (follow-up assays come after a bar, where shown); ! = a repeat was not active. The list is not random: actives were taken first. Their share in the collection is about 3.4%.

COc1ccc(Cc2n[nH]c(=S)n2C)cc1Br	APOBEC3G inh 42.1 | A3G conf 54.4 | UDG ctr A3G inactive
O=C(O)C1CC(c2ccc(F)cc2)=NO1 (stereo unspecified)	APOBEC3G inh 73.6 | A3G conf 72.9 | UDG ctr A3G inactive
O=C(CN1CCN(c2ccccc2)CC1)NN=Cc1cccc(F)c1	none (no result: APOBEC3G inh, PolyA inhibitor, AHR act, A3A deaminase, Arrestin-AP2 inh)
COc1cccc(/C=N/n2c(-c3n[nH]c4c3CCC4)n[nH]c2=S)c1OC	APOBEC3G inh 61.9, AHR act 51.4 (no result: UCH37 inh) | A3G conf 70.1 | UDG ctr A3G inactive
CC1CCc2sc(C(=O)NN=CC3CCCCC3)cc2C1 (stereo unspecified)	none (no result: APOBEC3G inh, PolyA inhibitor, AHR act, A3A deaminase, Arrestin-AP2 inh)
COc1ccc2[nH]cc(/C=C/C(=O)c3ccccc3)c2c1	none
CSC1=NSC2=NC(=O)/C(=C/c3coc4ccccc4c3=O)C(=N)N12	none (no result: APOBEC3G inh, PolyA inhibitor, A3A deaminase)
COc1ccc(C(=O)Nc2cc(C)on2)cc1[N+](=O)[O-]	none
O=C(COC(=O)c1cc2c(s1)CCCC2)Nc1ccc(Cl)cn1	none
C/C(=N\NC(=O)c1cccc(N/N=C(\C)c2cc(O)ccc2O)c1)c1cc(O)ccc1O	APOBEC3G inh 44.7 (no result: UCH37 inh) | A3G conf inactive | UDG ctr A3G inactive
Nn1c(Cc2cccc3ccccc23)n[nH]c1=S	APOBEC3G inh 47.3 (no result: PolyA inhibitor) | A3G conf 82.2 | UDG ctr A3G inactive
CNC(=O)NN=C(N)c1ccccn1	none (no result: APOBEC3G inh, PolyA inhibitor, AHR act, A3A deaminase, Arrestin-AP2 inh)
O=C1CCC(C(=O)Nc2cccc(S(=O)(=O)Nc3ccccc3F)c2)=NN1	APOBEC3G inh 72.9 (no result: PolyA inhibitor) | A3G conf 63.0 | UDG ctr A3G inactive
Cc1cc(C)n(-c2nc3ccccc3c(=O)n2OCC(=O)OCc2ccccc2)n1	none (no result: APOBEC3G inh, AHR act, A3A deaminase)
O=C(CCc1nc2ccccc2[nH]c1=O)NN=Cc1ccccc1	none (no result: APOBEC3G inh, PolyA inhibitor, AHR act, A3A deaminase, Arrestin-AP2 inh)
COc1ccc(C(=O)Nc2ccccc2C(=O)Nc2ccc(C(=O)O)cc2)cc1	none
COC(=O)/C(C(C)=O)=C(/C=C/C=C/N(C)C)N(C)C	none
CN1/C(=C/c2cc[n+](C)c3ccccc23)C=Cc2ccccc21	none (no result: APOBEC3G inh, PolyA inhibitor, AHR act, A3A deaminase)
O=c1[nH]c(-c2ccncc2)nc2ccccc12	APOBEC3G inh 57.9 | A3G conf 56.0 | UDG ctr A3G inactive
COc1cccc(/C=N/n2c(-c3cc(C)[nH]n3)n[nH]c2=S)c1OC	APOBEC3G inh 43.1 (no result: UCH37 inh) | A3G conf 84.6 | UDG ctr A3G inactive
COc1ccc(C=NNc2nc(C)cc(-c3ccccc3)n2)c(OC)c1	none (no result: APOBEC3G inh, PolyA inhibitor, AHR act, A3A deaminase, Arrestin-AP2 inh)
O=C(CSc1ccc([N+](=O)[O-])cc1)Nc1cccc(S(=O)(=O)Nc2ccccc2F)c1	APOBEC3G inh 44.4 | A3G conf 23.1 | UDG ctr A3G inactive
Cc1ccc(-c2csc3n[nH]c(=S)n23)cc1	APOBEC3G inh 59.6 | A3G conf 82.0 | UDG ctr A3G inactive
CC1(C)S[C@@H]2[C@H](NC(=O)[C@H](N)c3ccccc3)C(=O)N2[C@H]1C(=O)O	APOBEC3G inh 74.6! | A3G conf 42.1 | UDG ctr A3G inactive
COc1ccc(/C=N/n2c(-c3n[nH]c4c3CCC4)n[nH]c2=S)c(OC)c1OC	APOBEC3G inh 48.8 (no result: UCH37 inh) | A3G conf 81.9 | UDG ctr A3G inactive
O=[N+]([O-])c1ccc(OCCOc2ccccc2C=Nn2cnnc2)cc1	none (no result: APOBEC3G inh, PolyA inhibitor, AHR act, A3A deaminase, Arrestin-AP2 inh)
CCCCCc1ccc(-c2ccc(/C=C/C(=O)O)cc2)nc1	APOBEC3G inh 88.8 | A3G conf inactive
COc1ccc(Cc2n[nH]c(=S)n2N)cc1OC	APOBEC3G inh 60.9 | A3G conf 57.9 | UDG ctr A3G inactive
O=C(Cn1nc2ccccc2n1)NN=Cc1ccc(F)cc1	none (no result: APOBEC3G inh, PolyA inhibitor, AHR act, A3A deaminase, Arrestin-AP2 inh)
CS(=O)(=O)c1ccc(-c2cccc(NC(=O)COc3ccc(Cl)cc3)c2)nn1	none
Cc1ccc(-c2nc3cc(NC(=O)C(C)C)ccc3o2)cc1	none
Cc1cccc(NC(=S)/N=C(\N)Nc2nc(C)c3cc(C)ccc3n2)c1	none
Nn1c(Cc2ccc(Br)cc2)n[nH]c1=S	APOBEC3G inh 50.6 | A3G conf 80.4 | UDG ctr A3G inactive
COc1cc(NC(=O)COc2ccc(Cl)cc2)ccc1NC(=O)C(C)C	none
